Results on 4 molecules are retold here after ChEMBL document CHEMBL4316602, “Investigating the promiscuity of the chloramphenicol nitroreductase from Haemophilus influenzae towards the reduction of 4-nitrobenzene derivatives” (Bioorg Med Chem Lett, 2019).

Broadly, the Km is the concentration of substrate that gives half-maximal velocity.

The structures appear in SMILES notation.

What all share (type): ADME
The nature of series [1]: Substrate activity at recombinant Haemophilus influenzae Chloramphenicol nitroreductase expressed in Escherichia coli assessed as benzoic acid formation at 1 mM measured after 24 hrs at pH 8 under 37 degC by LC-MS analysis. The following applies: pH 8, 24 h, 1000 µM. Put shortly: (§1)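 50 mM Tris-HCl pH 8.0 holding 1 mM nitro compound, 5 µM CNR and 100 µM NADPH. NADPH is regenerated by 40 mM glucose plus 4 µM glucose dehydrogenase. Incubated 24 h at 37 °C, then extracted with EtOAc, dried, redissolved in MeOH and analysed by LCMS for reduction products.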

Series [2] is described as follows: Substrate activity at recombinant Haemophilus influenzae Chloramphenicol nitroreductase expressed in Escherichia coli assessed as 4-aminoether formation at 1 mM measured after 24 hrs at pH 8 under 37 degC by LC-MS analysis. The following applies: pH 8, 24 h, 1000 µM. Put shortly: as §1
The nature of series [3]: Substrate activity at recombinant Haemophilus influenzae Chloramphenicol nitroreductase expressed in Escherichia coli assessed as hydroxylamine formation at 1 mM measured after 24 hrs at pH 8 under 37 degC by LC-MS analysis. The following applies: pH 8, 24 h, 1000 µM. Put shortly:
as §1

In series [4] the test system is Chloramphenicol nitroreductase. Nature of the series: Substrate activity at recombinant Haemophilus influenzae Chloramphenicol nitroreductase expressed in Escherichia coli assessed as Km measured at 30 sec interval for 30 mins in presence of NADPH at 50 degC by Michaelis-Menton plot analysis. Put shortly:
(§2)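 Chloramphenicol varied 0–2500 µM (0, 1, 5, 10, 50, 100, 250, 500, 2500) with 0.4 µM CNR, 750 µM NADPH, 50 mM Tris-HCl pH 8.0, at 37 or 50 °C. NADPH consumption was followed at 340 nm every 30 s for 30 min. Initial rates came from the first 2–5 min, fitted to Michaelis–Menten for kcat and Km.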

The nature of series [5]: Substrate activity at recombinant Haemophilus influenzae Chloramphenicol nitroreductase expressed in Escherichia coli at 150 uM measured at 30 sec interval for 60 mins in presence of NADPH at 50 degC. The following applies: 1 h.
Series [6] has as its system Chloramphenicol nitroreductase. Nature of the series: Substrate activity at recombinant Haemophilus influenzae Chloramphenicol nitroreductase expressed in Escherichia coli assessed as Km measured at 30 sec interval for 30 mins in presence of NADPH at 37 degC by Michaelis-Menton plot analysis. Put shortly:
as §2

Series [7] is described as follows: Substrate activity at recombinant Haemophilus influenzae Chloramphenicol nitroreductase expressed in Escherichia coli assessed as Kcat measured at 30 sec interval for 30 mins in presence of NADPH at 50 degC by Michaelis-Menton plot analysis. Conditions: 0.5 h; call rule not given here. Put shortly: as §2
Series [8] in a line: Substrate activity at recombinant Haemophilus influenzae Chloramphenicol nitroreductase expressed in Escherichia coli at 150 uM measured at 30 sec interval for 60 mins in presence of NADPH at pH 8. Conditions: pH 8, 1 h. Put shortly:
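Each nitro compound at 150 µM in 50 mM Tris-HCl pH 8.0 with 1.0 mM NADPH. Started with 1 µM CNR and read at 340 nm (NADPH) every 30 s for 60 min. Initial rates were taken from the first 5 min and expressed as % of the chloramphenicol rate.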

Series [9] can be described thus: Substrate activity at recombinant Haemophilus influenzae Chloramphenicol nitroreductase expressed in Escherichia coli assessed as ratio Kcat to Km measured at 30 sec interval for 30 mins in presence of NADPH at 37 degC by Michaelis-Menton plot analysis. Conditions: 0.5 h. Put shortly: as §2
Series [10] in a line: Substrate activity at recombinant Haemophilus influenzae Chloramphenicol nitroreductase expressed in Escherichia coli assessed as Kcat measured at 30 sec interval for 30 mins in presence of NADPH at 37 degC by Michaelis-Menton plot analysis. The following applies: 0.5 h. Put shortly: as §2
A short description of series [11]: Substrate activity at recombinant Haemophilus influenzae Chloramphenicol nitroreductase expressed in Escherichia coli assessed as ratio of Kcat to Km measured at 30 sec interval for 30 mins in presence of NADPH at 50 degC by Michaelis-Menton plot analysis. The following applies: 0.5 h. Put shortly:
as §2

Consider `O=C(OCc1ccc([N+](=O)[O-])cc1)c1ccc(Cl)cc1`, for which the result in series [1] was Active.

Consider `O=[N+]([O-])c1ccc(COCc2ccc(Br)cc2)cc1`, for which the result in series [2] and in [3] was Active.

For `O=C(OCc1ccc([N+](=O)[O-])cc1)c1ccc(Cl)cc1F`, in series [1], the outcome was Active.

As to `O=C(N[C@H](CO)[C@H](O)c1ccc([N+](=O)[O-])cc1)C(Cl)Cl` [CHLORAMPHENICOL], the Km at 0.5 h in [4] came to 191 µM; in series [6], 273 µM. Also, the outcome in [5] and in series [8] was Active. Also, the Kcat worked out at 65 s⁻¹ in [7] and 61 s⁻¹ in series [10]. The results for the Kcat/Km in series [9] and in series [11] were 220000 M⁻¹ s⁻¹ and 340000 M⁻¹ s⁻¹, respectively.
